Calls of active or inactive are those of the source. No cut-off for these calls is given here.
Legend:
Pasteurella multocida = test: Antibacterial activity against Pasteurella multocida 10544 by two-fold agar dilution method; format: functional
Method in brief: (§1)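 MIC determined by twofold serial dilution in brain-heart infusion agar. Values are reported in µg/mL.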

Enterococcus = test: Antibacterial activity against Enterococcus 89 by two-fold agar dilution method; format: functional; method in brief: as §1
Klebsiella pneumoniae = test: Antibacterial activity against Klebsiella pneumoniae 8045 by two-fold agar dilution method; format: functional; method in brief: as §1
Streptococcus pyogenes = test: Antibacterial activity against Streptococcus pyogenes C-203 by two-fold agar dilution method; format: functional; method in brief: as §1
Staphylococcus aureus [1] = test: Antibacterial activity against Staphylococcus aureus Smith by two-fold agar dilution method; format: functional; method in brief: as §1
Escherichia coli = test: Antibacterial activity against Escherichia coli Juhl by two-fold agar dilution method; format: functional; method in brief: as §1
Pseudomonas aeruginosa = test: Antibacterial activity against Pseudomonas aeruginosa by two-fold agar dilution method; format: functional, organism-based; method in brief: as §1
Staphylococcus aureus [2] = test: Antibacterial activity against Staphylococcus aureus 45 by two-fold agar dilution method; format: functional; method in brief: as §1
Salmonella typhi = test: Antibacterial activity against Salmonella typhi by two-fold agar dilution method; format: functional, Salmonella enterica subsp. enterica serovar Typhi; settings: Salmonella enterica
Method in brief: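 MIC in µg/mL by twofold serial agar dilution on brain-heart infusion agar.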

Proteus mirabilis = test: Antibacterial activity against Proteus mirabilis by two-fold agar dilution method; format: functional; method in brief: as §1
Proteus vulgaris = test: Antibacterial activity against Proteus vulgaris by two-fold agar dilution method; format: functional; method in brief: as §1

SMILES	MIC (Pasteurella multocida)	MIC (Enterococcus)	MIC (Klebsiella pneumoniae)	MIC (Streptococcus pyogenes)	MIC (Staphylococcus aureus [1])	MIC (Escherichia coli)	Activity (Pseudomonas aeruginosa)	MIC (Staphylococcus aureus [2])	MIC (Salmonella typhi)	MIC (Proteus mirabilis)	MIC (Proteus vulgaris)
C/C(=N\NC(=O)Cc1ccccc1)C1=C(O)[C@H](N)[C@@H]2Cc3c(c(O)c4c(O)c(C)ccc4c3C)C(=O)[C@]2(O)C1=O.Cl	6.2 mg/L	50 mg/L	6.2 mg/L	12.5 mg/L	25 mg/L	50 mg/L	inactive	25 mg/L	12.5 mg/L	12.5 mg/L	12.5 mg/L
C/C(=N\c1ccc(C)cc1)C1=C(O)[C@H](N)[C@@H]2Cc3c(c(O)c4c(O)c(C)ccc4c3C)C(=O)[C@]2(O)C1=O.Cl	0.39 mg/L	25 mg/L	6.2 mg/L	6.2 mg/L	12.5 mg/L	25 mg/L	inactive	12.5 mg/L	3.1 mg/L	6.2 mg/L	6.2 mg/L
C/C(=N\c1ccc(F)cc1)C1=C(O)[C@H](N)[C@@H]2Cc3c(c(O)c4c(O)c(C)ccc4c3C)C(=O)[C@]2(O)C1=O.Cl	0.39 mg/L	12.5 mg/L	1.56 mg/L	3.1 mg/L	6.2 mg/L	6.2 mg/L	inactive	12.5 mg/L	1.5 mg/L	3.1 mg/L	1.56 mg/L
C/C(=N\NC(=O)CC#N)C1=C(O)[C@H](N)[C@@H]2Cc3c(c(O)c4c(O)c(C)ccc4c3C)C(=O)[C@]2(O)C1=O.Cl	1.56 mg/L	50 mg/L	12.5 mg/L	50 mg/L	50 mg/L	50 mg/L	inactive	50 mg/L	12.5 mg/L	12.5 mg/L	12.5 mg/L
C/C(=N\c1ccc(CC(=O)O)cc1)C1=C(O)[C@H](N)[C@@H]2Cc3c(c(O)c4c(O)c(C)ccc4c3C)C(=O)[C@]2(O)C1=O.Cl	0.39 mg/L	12.5 mg/L	1.56 mg/L	3.1 mg/L	6.2 mg/L	6.2 mg/L	inactive	6.2 mg/L	1.5 mg/L	3.1 mg/L	1.56 mg/L
C/C(=N\c1ccc(C(=O)O)cc1)C1=C(O)[C@H](N)[C@@H]2Cc3c(c(O)c4c(O)c(C)ccc4c3C)C(=O)[C@]2(O)C1=O.Cl	0.39 mg/L	6.2 mg/L	1.56 mg/L	3.1 mg/L	3.1 mg/L	6.2 mg/L	inactive	6.2 mg/L	1.5 mg/L	3.1 mg/L	1.56 mg/L
COc1ccc(C(=O)N/N=C(\C)C2=C(O)[C@H](N)[C@@H]3Cc4c(c(O)c5c(O)c(C)ccc5c4C)C(=O)[C@]3(O)C2=O)cc1.Cl (stereo in doubt)	3.1 mg/L	> 100 mg/L	50 mg/L	50 mg/L	100 mg/L	100 mg/L	inactive	100 mg/L	25 mg/L	25 mg/L	25 mg/L
C/C(=N\NC(=O)c1cccnc1)C1=C(O)[C@H](N)[C@@H]2Cc3c(c(O)c4c(O)c(C)ccc4c3C)C(=O)[C@]2(O)C1=O.Cl	12.5 mg/L	> 100 mg/L	100 mg/L	100 mg/L	> 100 mg/L	100 mg/L	inactive	> 100 mg/L	100 mg/L	> 100 mg/L	> 100 mg/L
C/C(=N\N1CCOCC1)C1=C(O)[C@H](N)[C@@H]2Cc3c(c(O)c4c(O)c(C)ccc4c3C)C(=O)[C@]2(O)C1=O.Cl	0.78 mg/L	12.5 mg/L	6.2 mg/L	12.5 mg/L	12.5 mg/L	25 mg/L	inactive	12.5 mg/L	3.1 mg/L	12.5 mg/L	6.2 mg/L
C/C(=N\c1ccccc1)C1=C(O)[C@H](N)[C@@H]2Cc3c(c(O)c4c(O)c(C)ccc4c3C)C(=O)[C@]2(O)C1=O.Cl	1.56 mg/L	25 mg/L	12.5 mg/L	12.5 mg/L	12.5 mg/L	25 mg/L	inactive	12.5 mg/L	6.2 mg/L	6.2 mg/L	6.2 mg/L
C/C(=N\NC(=O)c1ccncc1)C1=C(O)[C@H](N)[C@@H]2Cc3c(c(O)c4c(O)c(C)ccc4c3C)C(=O)[C@]2(O)C1=O.Cl (stereo in doubt)	6.2 mg/L	50 mg/L	12.5 mg/L	12.5 mg/L	50 mg/L	50 mg/L	inactive	50 mg/L	12.5 mg/L	12.5 mg/L	12.5 mg/L
